In PubChem BioAssay AID540246 (Broad Institute, 2011):
The source made the active and inactive calls.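 How the source made its calls: active means IC50 no more than ten times the top valid dose, with luminescence dropping as cells die; inconclusive means flat curve losing 30 to 70% of signal, or poor fit; inactive means the rest, including signal rises.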

test system: ldlA[mSR-BI] CHO cells viability, CellTiter-Glo ATP, 3 h; experiment: cytotoxicity in ldlA[mSR-BI] cells, dose response, cytotoxicity control for SR-BI HDL uptake inhibitor project, cell-based, CellTiter-Glo, 3 h, dry powder (AID 540246); details: not given
Summary of the method: (§1)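 Test system: ldlA[mSR-BI] cells. Buffer or medium: Ham's F12 growth medium containing 10% FCS. Compound: eight doses per compound. Times: 3 h compound exposure of cells at 37 °C. Technique: cell Titer Glo ATP luminescence. Read-out: IC50 for loss of cell viability fitted from dose series.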

| SMILES | IC50 |
| --- | --- |
| C[C@H]1CN([C@@H](C)CO)C(=O)c2cccc(NC(=O)Nc3ccccc3)c2O[C@@H]1CN(C)Cc1ccc(Cl)c(Cl)c1 | 66.5 µM |
| CCOc1ccccc1/C=C/c1onc(C)c1S(=O)(=O)N1CCC(C(=O)NC(C)(C)C)CC1 | > 35 µM (inactive) |
| C[C@H]1CN([C@@H](C)CO)C(=O)c2cccc(NC(=O)Nc3ccc(F)cc3)c2O[C@@H]1CN(C)Cc1ccc(Cl)c(Cl)c1 | 48.1 µM |
| O=C(Nc1cc(Cl)ccc1Cl)c1cc(Cl)ccc1NS(=O)(=O)c1ccc(Cl)c([N+](=O)[O-])c1 | > 35 µM (inactive) |
| COc1ccc(-c2nnn(CC(=O)N(C3CCCCC3)C(C)C(=O)NC3CCCC3)n2)cc1OC (stereo not given) | > 35 µM (inactive) |
| O=C(Nc1ccc(-c2nc3ccc(NC(=O)c4ccccc4)cc3[nH]2)cc1)c1ccccc1 | 37.8 µM |
| Cc1cc(C(=O)C(C)OC(=O)C2=NNC(=O)CC2)c(C)n1-c1ccc(OC(F)F)cc1 (stereo not given) | > 35 µM (inactive) |
| Cc1ccc2oc(-c3cccc(NC(=O)c4cc(-n5cnnc5)ccc4Cl)c3)nc2c1 | 31.7 µM |
| CCOC(=O)Nc1cccc(NC(=O)c2cc(OC)cc(OC)c2)c1 | > 35 µM (inactive) |

test system: not listed separately; experiment: as above; details: ldlA[mSR-BI] CHO cells viability, CellTiter-Glo ATP, 3 h; at 30 µM (top of the series)
Summary of the method: as §1

| SMILES | activity change, negative = cytotoxicity |
| --- | --- |
| C[C@H]1CN([C@@H](C)CO)C(=O)c2cc(NC(=O)Cc3cn(C)c4ccccc34)ccc2O[C@H]1CN(C)S(=O)(=O)c1ccc(F)cc1 | -3.79% (inactive) |

same assay, conditions: ldlA[mSR-BI] CHO cells viability, CellTiter-Glo ATP, 3 h; at 35 µM (top of the series)

| SMILES | activity change, negative = cytotoxicity |
| --- | --- |
| C[C@@H]1CN([C@H](C)CO)C(=O)c2cc(NC(=O)Cc3cn(C)c4ccccc34)ccc2O[C@H]1CN(C)S(=O)(=O)c1ccc(F)cc1 | 3.35% (inactive) |
| C[C@@H]1CN([C@H](C)CO)C(=O)c2cc(NC(=O)Cc3cn(C)c4ccccc34)ccc2O[C@@H]1CN(C)S(=O)(=O)c1ccc(F)cc1 | 4.76% (inactive) |
| C[C@@H]1CN([C@H](C)CO)C(=O)Cc2cc(NC(=O)Cc3cn(C)c4ccccc34)ccc2O[C@H]1CN(C)S(=O)(=O)c1ccc(F)cc1 | -1% (inactive) |
| C[C@H]1CN([C@@H](C)CO)C(=O)c2cccc(NC(=O)Nc3ccccc3)c2O[C@@H]1CN(C)S(C)(=O)=O | -2.86% (inactive) |
| CCOC(=O)N1CCC(NC(=O)c2ccc3c(c2)N(Cc2ccc(F)cc2)CCS3)CC1 | -2.37% (inactive) |
| N#Cc1sc2nc(C3CC3)cc(-c3ccc(Cl)cc3)c2c1N | -2.17% (inactive) |
| CC(C)NC(=O)Nc1cccc2c1O[C@H](CN(C)Cc1ccc(Cl)c(Cl)c1)[C@@H](C)CN([C@@H](C)CO)C2=O | 3.16% (inactive) |
| Cc1cc(SC(C)C(=O)Nc2ncc(Cl)cc2Cl)nc2ccccc12 (stereo not given) | -7.81% (inactive) |
| CC(C)(C)NC(=O)N1CCN(c2ncccc2C(F)(F)F)CC1 | 5.12% (inactive) |
| COc1cccc(-c2csc(N3CCN(C(=S)Nc4cccc(Cl)c4)CC3)n2)c1 | -1.79% (inactive) |
| CCc1cc2cc3c(cc2nc1SCC(=O)OC(C)C)OCO3 | 0.059% (inactive) |
| C[C@@H]1CN([C@H](C)CO)C(=O)c2cc(NC(=O)Cc3cn(C)c4ccccc34)ccc2O[C@H]1CN(C)C(=O)Nc1ccc(F)cc1 | 0.369% (inactive) |
| O=C(Nc1ccc(-c2nc3cc(NC(=O)c4ccccc4[N+](=O)[O-])ccc3o2)cc1)c1ccccc1[N+](=O)[O-] | 9.71% (inactive) |
| C[C@H](CO)N1C[C@H](C)[C@H](CN(C)S(=O)(=O)c2ccc(F)cc2)Oc2ccc(NC(=O)CCC(F)(F)F)cc2C1=O | 0.245% (inactive) |
| C[C@H]1CN([C@@H](C)CO)C(=O)c2cc(NC(=O)Nc3ccccc3)ccc2O[C@@H]1CN(C)Cc1ccc(Cl)c(Cl)c1 | -3.65% (inactive) |
| C[C@@H]1CN([C@@H](C)CO)C(=O)c2cc(NC(=O)Cc3cn(C)c4ccccc34)ccc2O[C@H]1CN(C)S(=O)(=O)c1ccc(F)cc1 | -10.2% (inactive) |
| Nc1ccc(C(=O)Nc2ccc(-c3nc4ccc(NC(=O)c5ccc(N)cc5)cc4[nH]3)cc2)cc1 | 11.1% (inactive) |
| C[C@H]1CN([C@@H](C)CO)C(=O)c2cccc(NC(=O)Nc3ccccc3)c2O[C@@H]1CN(C)Cc1ccccc1 | 6.56% (inactive) |
| C[C@H]1CN([C@@H](C)CO)C(=O)c2cccc(NC(=O)Nc3ccccc3)c2O[C@@H]1CN(C)Cc1ccc(C(F)(F)F)cc1 | 0.509% (inactive) |
| COc1ccc(OC)c(CCNC(=O)c2ccc3c(c2)N(Cc2ccc(F)cc2)CCS3)c1 | -8.19% (inactive) |
| C[C@H]1CN([C@@H](C)CO)C(=O)c2cc(NC(=O)Cc3cn(C)c4ccccc34)ccc2O[C@@H]1CN(C)S(=O)(=O)c1ccc(F)cc1 | 6.2% (inactive) |
| C[C@H](CO)N1C[C@H](C)[C@H](CN(C)S(=O)(=O)c2ccc(F)cc2)Oc2ccc(NC(=O)Cc3ccccc3)cc2C1=O | 2.52% (inactive) |
| C[C@@H]1CN([C@H](C)CO)C(=O)c2cc(NC(=O)Cc3cn(C)c4ccccc34)ccc2O[C@H]1CN(C)S(=O)(=O)c1ccc(Cl)cc1 | 1.29% (inactive) |
| CNC[C@@H]1Oc2ccc(NC(=O)Cc3cn(C)c4ccccc34)cc2C(=O)N([C@H](C)CO)C[C@H]1C | -2.77% (inactive) |
| CCC(=O)N1CCc2cc(-c3csc(NC(=O)c4ccco4)n3)ccc21 | -3.84% (inactive) |

| SMILES | activity change, negative = cytotoxicity |
| --- | --- |
| Cc1cc(C)c2c(c1)NC(c1cc3c(cc1Br)OCO3)C1CC=CC21 (stereo not given) | -1.84% (inactive) |
| CCn1c(COc2c(C)cccc2C)nnc1SCC(=O)N1CCN(c2ccccc2)CC1 | -2.44% (inactive) |
| CCc1sc(N2C(=O)C3C4CCC(C4=C(C)C)C3C2=O)nc1-c1ccccc1 (stereo not given) | 3.35% (inactive) |
| C[C@H]1CN([C@@H](C)CO)C(=O)c2cccc(NC(=O)Nc3ccccc3)c2O[C@@H]1CN(C)C | -3.85% (inactive) |
| C[C@@H]1CN([C@H](C)CO)C(=O)c2cc(NC(=O)Cc3cn(C)c4ccccc34)ccc2O[C@H]1CN(C)S(C)(=O)=O | 0.836% (inactive) |
| COc1ccc([C@H]2CC(=O)C=C(c3cccc4c3sc3ccccc34)C2)cc1OC | 3.09% (inactive) |
| C[C@H](CO)N1C[C@H](C)[C@@H](CN(C)S(=O)(=O)c2ccc(F)cc2)Oc2ccc(NC(=O)Cc3cn(C)c4ccccc34)cc2C1=O | 4.04% (inactive) |
| CC(C)OCCCNC(=O)c1ccc(C2SCC(=O)N2Cc2ccco2)cc1 (stereo not given) | 0.099% (inactive) |
| O=C(Nc1cc(C(F)(F)F)ccc1Cl)c1ccccc1NS(=O)(=O)c1ccc(Cl)cc1 | 4.37% (inactive) |
| C[C@H]1CN([C@@H](C)CO)C(=O)c2cccc(NS(C)(=O)=O)c2O[C@@H]1CN(C)Cc1ccc(Cl)c(Cl)c1 | 7.9% (inactive) |
| C[C@H]1CN([C@@H](C)CO)C(=O)c2cccc(N(C)C)c2O[C@@H]1CN(C)Cc1ccc(Cl)c(Cl)c1 | -9.85% (inactive) |
| COC(=O)c1cn(C(=O)c2cccc3ccccc23)c2ccccc12 | -9.72% (inactive) |
| Cc1cc(C)n(CC(=O)NC2CCCc3c2cnn3-c2ccc(C)c(C)c2)n1 (stereo not given) | 0.308% (inactive) |
| C[C@H](CO)N1C[C@H](C)[C@H](CN(C)S(=O)(=O)c2ccc(F)cc2)Oc2ccc(NS(C)(=O)=O)cc2C1=O | -0.83% (inactive) |
| CC(OC(=O)c1cccc(NS(C)(=O)=O)c1)C(=O)Nc1ccc(N2CCOCC2)cc1 (stereo not given) | -2.45% (inactive) |
| C[C@@H]1CN([C@H](C)CO)C(=O)c2cc(NC(=O)Cc3cn(C)c4ccccc34)ccc2O[C@H]1CN(C)S(=O)(=O)c1ccccc1 | 1.67% (inactive) |
| C[C@@H]1CN([C@@H](C)CO)C(=O)c2cc(NC(=O)Cc3cn(C)c4ccccc34)ccc2O[C@@H]1CN(C)S(=O)(=O)c1ccc(F)cc1 | 6.07% (inactive) |
| O=C(Nc1ccc(-c2nc3ccc(NC(=O)c4ccccc4[N+](=O)[O-])cc3[nH]2)cc1)c1ccccc1[N+](=O)[O-] | 6.25% (inactive) |
| O=C(Nc1ccc(-c2nc3ccc(NC(=O)c4ccc(Cl)cc4)cc3[nH]2)cc1)c1ccc(Cl)cc1 | 5.01% (inactive) |
| O=C(Nc1cccc(NC(=O)c2cc([N+](=O)[O-])ccc2Cl)n1)c1cc([N+](=O)[O-])ccc1Cl | -3.61% (inactive) |
| C[C@H](CO)N1C[C@H](C)[C@H](CN(C)S(=O)(=O)c2ccc(F)cc2)Oc2ccc(NC(=O)Cc3cn(C)c4ccccc34)cc2C1=O | -7.27% (inactive) |
| O=C(Nc1ccc(-c2nc3cc(NC(=O)c4ccc(NC(=O)c5cccc6ccccc56)cc4)ccc3[nH]2)cc1)c1ccc(NC(=O)c2cccc3ccccc23)cc1 | -0.376% (inactive) |
| O=C(Nc1cc(Cl)ccc1Cl)c1cc(Br)ccc1NS(=O)(=O)c1ccc(Cl)c([N+](=O)[O-])c1 | -7.81% (inactive) |
| O=C(Nc1ccc(-c2nc3cc(NC(=O)c4ccccc4Cl)ccc3o2)cc1)c1ccccc1Cl | 15.2% (inactive) |
| O=C(Nc1ccccc1Cl)c1ccccc1NS(=O)(=O)c1ccccc1 | 0.062% (inactive) |
